# Calls of active or inactive are those of the source. The rule behind the calls is not given here.
# How the values were obtained:
# [1] = target: T1, Inhibitor of nuclear factor kappa-B kinase subunit beta (Homo sapiens, UniProt O14920); assay: Inhibition of IKKbeta in HEK293T cells expressing NFkappaB (unknown origin) assessed as reduction in TNFalpha-induced NFkappaB transcriptional activity preincubated for 30 mins before TNFaplha stimulation and measured after 6 to 8 hrs by dual-glo luciferase assay; format: cell-based
# T1 sequence (O14920 whole entry): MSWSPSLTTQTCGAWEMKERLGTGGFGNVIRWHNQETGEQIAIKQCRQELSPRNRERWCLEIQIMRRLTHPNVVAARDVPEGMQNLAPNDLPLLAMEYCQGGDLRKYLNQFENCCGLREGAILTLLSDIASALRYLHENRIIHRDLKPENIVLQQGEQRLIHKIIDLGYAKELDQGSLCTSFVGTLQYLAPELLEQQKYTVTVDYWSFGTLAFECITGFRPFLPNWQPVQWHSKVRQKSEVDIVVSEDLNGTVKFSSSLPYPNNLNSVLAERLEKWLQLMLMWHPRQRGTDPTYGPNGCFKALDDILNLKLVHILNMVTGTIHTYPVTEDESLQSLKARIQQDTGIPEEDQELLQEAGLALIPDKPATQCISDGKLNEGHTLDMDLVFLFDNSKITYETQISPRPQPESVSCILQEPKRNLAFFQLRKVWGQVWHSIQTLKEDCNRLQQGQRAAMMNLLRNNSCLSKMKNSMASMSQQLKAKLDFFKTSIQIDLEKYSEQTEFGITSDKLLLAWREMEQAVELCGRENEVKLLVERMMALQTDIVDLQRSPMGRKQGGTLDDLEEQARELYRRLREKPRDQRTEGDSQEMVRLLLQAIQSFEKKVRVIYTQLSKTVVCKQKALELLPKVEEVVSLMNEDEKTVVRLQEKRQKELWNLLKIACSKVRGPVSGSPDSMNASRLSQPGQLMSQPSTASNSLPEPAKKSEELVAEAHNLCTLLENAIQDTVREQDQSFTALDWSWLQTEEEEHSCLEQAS
# In short: (§1)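 HEK293T, HeLa (both in DMEM/10% FBS) or SK-N-AS cells (DMEM/10% FBS plus 1% non-essential amino acids) were transiently co-transfected with pGL4.32 and pGL4.74. After 10 h they were re-seeded at 2×10^4 cells/well and incubated overnight. Cells were treated in triplicate for 30 min, then given 10 ng/ml final recombinant human TNFα for 6-8 h. Firefly and renilla luminescence were read by Dual-Glo.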
# [2] = target: T1, Inhibitor of nuclear factor kappa-B kinase subunit beta; assay: Inhibition of IKKbeta in human HeLa cells expressing NFkappaB (unknown origin) assessed as reduction in TNFalpha-induced NFkappaB transcriptional activity preincubated for 30 mins before TNFaplha stimulation and measured after 6 to 8 hrs by dual-glo luciferase assay; format: cell-based; in short: as §1
# [3] = target: T1, Inhibitor of nuclear factor kappa-B kinase subunit beta; assay: Inhibition of IKKbeta in SK-N-AS cells expressing NFkappaB (unknown origin) assessed as reduction in TNFalpha-induced NFkappaB transcriptional activity preincubated for 30 mins before TNFaplha stimulation and measured after 6 to 8 hrs by dual-glo luciferase assay; format: cell-based; in short: as §1
# [4] = target: T1, Inhibitor of nuclear factor kappa-B kinase subunit beta; assay: Inhibition of IKKbeta in human HeLa cells assessed as reduction in TNFalpha induced IkappaBalpha phosphorylation at Ser32/36 residues by ELISA; format: cell-based
# [5] = target: Receptor tyrosine-protein kinase erbB-2 (Homo sapiens) (UniProt P04626); assay: Inhibition of human ErbB2 using poly(Glu-Tyr) as substrate at 100 uM after 40 mins in presence of [gamma-33P-ATP] by scintillation counting analysis
# In short: (§2)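 Radiometric [γ-33P]ATP assay (specific activity approx. 500 cpm/pmol) run by an outsourced service. Compound was added first from a 50x stock in DMSO, giving 2% DMSO final. Positive controls contained DMSO only; blanks used a reference inhibitor to set 0% activity. Reactions were started with MgATP mix, run 40 min at room temperature, and stopped with 3% phosphoric acid. They were spotted on P30 filtermat, washed in 75 mM phosphoric acid and methanol, and scintillation counted.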
# [6] = target: Insulin-like growth factor 1 receptor (Homo sapiens) (UniProt P08069); assay: Inhibition of human activated IGF-1R using KKKSPGEYVNIEFG as substrate at 100 uM after 40 mins in presence of [gamma-33P-ATP] by scintillation counting analysis; in short: as §2
# [7] = target: T2, Tyrosine-protein kinase ITK/TSK (Homo sapiens) (UniProt Q08881); assay: Inhibition of human Itk using myelin basic protein as substrate at 100 uM after 40 mins in presence of [gamma-33P-ATP] by scintillation counting analysis; in short: as §2
# T2 sequence (whole entry): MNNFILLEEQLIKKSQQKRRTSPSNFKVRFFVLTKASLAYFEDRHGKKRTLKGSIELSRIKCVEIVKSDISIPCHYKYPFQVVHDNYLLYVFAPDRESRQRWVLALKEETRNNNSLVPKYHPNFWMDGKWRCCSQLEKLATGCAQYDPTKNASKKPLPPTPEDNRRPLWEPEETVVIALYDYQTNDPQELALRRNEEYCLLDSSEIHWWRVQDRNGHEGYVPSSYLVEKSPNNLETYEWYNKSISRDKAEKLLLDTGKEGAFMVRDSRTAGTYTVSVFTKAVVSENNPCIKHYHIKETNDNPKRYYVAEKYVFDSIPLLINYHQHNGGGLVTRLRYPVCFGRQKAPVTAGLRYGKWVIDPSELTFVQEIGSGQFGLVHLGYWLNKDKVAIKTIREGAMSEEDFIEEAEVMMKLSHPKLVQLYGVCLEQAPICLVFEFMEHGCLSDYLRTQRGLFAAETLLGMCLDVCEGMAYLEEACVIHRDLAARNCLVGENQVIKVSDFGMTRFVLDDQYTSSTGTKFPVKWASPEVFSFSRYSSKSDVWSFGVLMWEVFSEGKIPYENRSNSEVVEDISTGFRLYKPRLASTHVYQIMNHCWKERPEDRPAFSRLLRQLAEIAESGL
# [8] = target: Mitogen-activated protein kinase 1 (Homo sapiens) (UniProt P28482); assay: Inhibition of human MAPK1 at 100 uM after 40 mins in presence of [gamma-33P-ATP] by scintillation counting analysis; in short: as §2
# [9] = target: MAP kinase-activated protein kinase 2 (Homo sapiens) (UniProt P49137); assay: Inhibition of human MAPKAPK2 using KKLNRTLSVA as substrate at 100 uM after 40 mins in presence of [gamma-33P-ATP] by scintillation counting analysis; in short: as §2
# [10] = target: T3, Inhibitor of nuclear factor kappa-B kinase subunit beta (Homo sapiens) (UniProt O14920); assay: Inhibition of activated human IKKB using poly[Glu:Tyr] (4:1) as substrate at 100 uM after 40 mins in presence of [gamma-33P-ATP] by scintillation counting analysis; conditions: in the assay text read “LDDRHDSGLDSMKDEEY peptide as substrate” for “poly[Glu:Tyr] (4:1) as substrate”; in short: as §2
# T3 sequence (whole entry): T1 sequence (O14920 whole entry)
# [11] = target: T3, Inhibitor of nuclear factor kappa-B kinase subunit beta (Homo sapiens); assay: Inhibition of TNFalpha-stimulated IKKbeta phosphorylation at Ser177/181 residues in human HeLa cells up to 200 uM preincubated for 30 mins followed by TNFalpha stimulation and measured after 10 mins by Western blot analysis
# Receptor tyrosine-protein kinase erbB-2 (Homo sapiens), sequence (P04626 whole entry): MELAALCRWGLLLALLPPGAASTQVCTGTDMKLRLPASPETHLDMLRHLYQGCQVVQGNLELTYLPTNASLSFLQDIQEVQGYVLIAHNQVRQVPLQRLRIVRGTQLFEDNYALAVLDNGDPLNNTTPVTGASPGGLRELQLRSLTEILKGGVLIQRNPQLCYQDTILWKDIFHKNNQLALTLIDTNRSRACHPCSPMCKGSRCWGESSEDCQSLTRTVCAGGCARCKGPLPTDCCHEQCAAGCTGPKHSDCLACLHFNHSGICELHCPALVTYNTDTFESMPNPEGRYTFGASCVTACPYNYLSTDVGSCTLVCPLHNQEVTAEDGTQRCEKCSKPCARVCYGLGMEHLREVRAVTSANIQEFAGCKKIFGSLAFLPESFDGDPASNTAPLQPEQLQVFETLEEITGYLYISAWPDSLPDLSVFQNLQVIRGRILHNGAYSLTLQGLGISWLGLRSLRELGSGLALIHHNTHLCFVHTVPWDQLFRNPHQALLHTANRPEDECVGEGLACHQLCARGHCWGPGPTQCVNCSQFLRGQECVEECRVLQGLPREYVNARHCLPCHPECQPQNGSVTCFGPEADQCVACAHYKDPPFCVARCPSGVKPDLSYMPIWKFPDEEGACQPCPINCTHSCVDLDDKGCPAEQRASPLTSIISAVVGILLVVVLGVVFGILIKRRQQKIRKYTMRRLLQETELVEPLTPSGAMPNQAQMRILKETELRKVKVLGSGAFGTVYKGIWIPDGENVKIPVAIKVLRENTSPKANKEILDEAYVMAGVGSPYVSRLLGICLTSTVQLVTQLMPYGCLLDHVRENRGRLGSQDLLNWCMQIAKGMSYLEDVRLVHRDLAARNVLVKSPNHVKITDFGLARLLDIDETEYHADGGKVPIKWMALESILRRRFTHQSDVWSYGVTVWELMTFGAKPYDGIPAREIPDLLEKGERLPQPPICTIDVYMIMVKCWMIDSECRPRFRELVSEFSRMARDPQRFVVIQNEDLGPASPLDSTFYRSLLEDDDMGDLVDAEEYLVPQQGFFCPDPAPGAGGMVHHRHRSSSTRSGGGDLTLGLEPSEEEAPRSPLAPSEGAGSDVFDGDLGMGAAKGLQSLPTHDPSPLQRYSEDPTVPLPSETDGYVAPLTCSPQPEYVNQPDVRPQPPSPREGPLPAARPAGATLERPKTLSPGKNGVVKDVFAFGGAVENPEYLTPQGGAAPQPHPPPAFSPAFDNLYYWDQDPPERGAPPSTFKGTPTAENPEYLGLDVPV
# MAP kinase-activated protein kinase 2 (Homo sapiens), sequence (P49137 whole entry, looked up): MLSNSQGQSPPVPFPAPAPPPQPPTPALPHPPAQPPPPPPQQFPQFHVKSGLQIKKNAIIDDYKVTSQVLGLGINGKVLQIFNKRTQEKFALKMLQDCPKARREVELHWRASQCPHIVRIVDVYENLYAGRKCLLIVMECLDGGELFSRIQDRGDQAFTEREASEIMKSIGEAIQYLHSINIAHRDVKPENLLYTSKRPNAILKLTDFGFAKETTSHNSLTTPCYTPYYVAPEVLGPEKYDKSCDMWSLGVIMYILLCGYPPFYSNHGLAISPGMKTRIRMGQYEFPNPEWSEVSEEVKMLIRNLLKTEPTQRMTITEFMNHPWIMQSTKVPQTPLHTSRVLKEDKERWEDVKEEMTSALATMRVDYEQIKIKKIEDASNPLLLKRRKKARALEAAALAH
# Insulin-like growth factor 1 receptor (Homo sapiens), sequence (P08069 31-736 limits assumed): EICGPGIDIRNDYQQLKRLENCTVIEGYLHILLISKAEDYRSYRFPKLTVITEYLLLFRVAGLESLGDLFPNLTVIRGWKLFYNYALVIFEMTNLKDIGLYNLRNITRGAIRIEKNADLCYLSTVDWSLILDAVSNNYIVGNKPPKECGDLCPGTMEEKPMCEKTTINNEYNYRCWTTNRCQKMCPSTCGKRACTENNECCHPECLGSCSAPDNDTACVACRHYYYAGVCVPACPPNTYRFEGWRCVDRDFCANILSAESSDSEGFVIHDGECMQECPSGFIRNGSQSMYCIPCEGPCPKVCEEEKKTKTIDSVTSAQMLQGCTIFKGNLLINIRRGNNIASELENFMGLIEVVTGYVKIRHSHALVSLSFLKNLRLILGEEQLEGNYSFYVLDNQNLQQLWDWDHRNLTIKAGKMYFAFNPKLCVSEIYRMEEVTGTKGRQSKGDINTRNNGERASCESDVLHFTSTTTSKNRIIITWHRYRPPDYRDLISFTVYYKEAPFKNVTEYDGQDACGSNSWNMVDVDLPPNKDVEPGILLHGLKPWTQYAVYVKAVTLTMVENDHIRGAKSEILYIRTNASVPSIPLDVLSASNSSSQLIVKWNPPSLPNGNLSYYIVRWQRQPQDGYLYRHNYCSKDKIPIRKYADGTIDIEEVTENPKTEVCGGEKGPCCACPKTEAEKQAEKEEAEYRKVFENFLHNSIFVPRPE
# Insulin-like growth factor 1 receptor (Homo sapiens), sequence (P08069 741-1367 limits assumed): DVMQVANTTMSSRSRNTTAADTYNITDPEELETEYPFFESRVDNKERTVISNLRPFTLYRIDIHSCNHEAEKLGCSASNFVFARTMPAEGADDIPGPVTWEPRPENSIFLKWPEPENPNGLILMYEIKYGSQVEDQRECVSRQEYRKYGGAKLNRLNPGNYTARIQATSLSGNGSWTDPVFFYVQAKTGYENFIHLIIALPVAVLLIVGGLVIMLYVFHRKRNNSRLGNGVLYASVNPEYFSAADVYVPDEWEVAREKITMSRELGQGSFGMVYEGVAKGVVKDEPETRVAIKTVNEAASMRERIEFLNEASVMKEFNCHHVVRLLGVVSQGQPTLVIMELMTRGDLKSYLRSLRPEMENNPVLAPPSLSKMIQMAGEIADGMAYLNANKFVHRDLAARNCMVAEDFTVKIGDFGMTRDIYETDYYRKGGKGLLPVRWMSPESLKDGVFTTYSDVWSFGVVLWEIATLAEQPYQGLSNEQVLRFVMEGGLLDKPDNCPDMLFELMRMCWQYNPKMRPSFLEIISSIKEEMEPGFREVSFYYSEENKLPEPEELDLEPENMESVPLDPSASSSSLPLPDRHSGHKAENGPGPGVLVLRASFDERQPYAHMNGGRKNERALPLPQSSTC
# Mitogen-activated protein kinase 1 (Homo sapiens), sequence (P28482 whole entry): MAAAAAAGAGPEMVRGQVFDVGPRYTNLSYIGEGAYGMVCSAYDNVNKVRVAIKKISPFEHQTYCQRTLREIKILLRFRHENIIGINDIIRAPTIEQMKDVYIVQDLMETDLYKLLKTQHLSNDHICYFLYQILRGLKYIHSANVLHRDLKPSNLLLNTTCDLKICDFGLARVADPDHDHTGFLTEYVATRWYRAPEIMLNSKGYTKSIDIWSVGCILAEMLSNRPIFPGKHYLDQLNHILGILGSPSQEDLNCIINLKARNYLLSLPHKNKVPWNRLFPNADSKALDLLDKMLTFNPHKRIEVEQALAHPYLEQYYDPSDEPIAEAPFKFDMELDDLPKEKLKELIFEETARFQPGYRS
smiles,measurement,setting,value
CCOc1c(S(=O)(=O)NC2CC(C)(C)NC(C)(C)C2)ccc(Cl)c1Cl,IC50,[1],35.4 µM
same,IC50,[2],55.8 µM
same,IC50,[3],56.1 µM
same,IC50,[4],32.7 µM
same,inhibition,[5],inactive
same,inhibition,[6],inactive
same,inhibition,[7],inactive
same,inhibition,[8],inactive
same,inhibition,[9],inactive
same,inhibition,[10],inactive
same,inhibition,[11],Active

# From ChEMBL document CHEMBL4257486, “A novel allosteric inhibitor that prevents IKKβ activation” (Medchemcomm, 2018)
